Assay results: ChEMBL document CHEMBL5303300, “EUbOPEN Chemogenomics Library - Multiplex” (2023)
Where “and” joins values, the source holds several entries; their conditions need not be identical. Identical values can stand only once.

Test system: Fibroblast
Assay: Multiplex assay against human fibroblast
Assay type: toxicity, cell-based
Conditions: number of replicates 2
Summary of the method: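 Hoechst33342, BioTracker Green Microtubule Cytoskeleton Dye, MitoTracker Red and Annexin V Alexa Fluor 680 were added to live cells at seeding, and imaging on a CQ1 microscope at 37°C and 5% CO2 followed compound addition. Gating by CellPathfinder machine learning separated cells into Hoechst high-intensity objects or normal cells, then normal cells into healthy, pyknosed or fragmented nuclei, then pyknosed cells into mitotic or apoptotic. Per cents of healthy-nucleus cells are reported for the tubulin, mitochondrial-mass and membrane-permeability phenotypes.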

[1] = 12 h, 1 µM, compound concentration 1 uM
[2] = 12 h, 10 µM, compound concentration 10 uM
[3] = 24 h, 1 µM, compound concentration 1 uM
[4] = 24 h, 10 µM, compound concentration 10 uM
[5] = 48 h, 1 µM, compound concentration 1 uM
[6] = 48 h, 10 µM, compound concentration 10 uM

## N=C(N)NCCC[C@H](NC(=O)COCC(c1ccccc1)c1ccccc1)C(=O)O.O=C(O)C(F)(F)F
[1]
  Population Apoptotic (%): 42% and 45%
  Population Fragmented Nuclei (%): 6% and 9%
  Population Healthy Nuclei (%): 71% and 75%
  Population Hoechst High Intensity Objects (%): 0%
  Population Membrane Permeable-Phenotype (%): 5% and 3%
  Population Mitochondria Different-Phenotype (%): 0% and 4%
  Population Mitotic Cells (%): 57% and 54%
  Population Normal (%): 100%
  Population Pyknosed Nuclei (%): 22% and 14%
  Population Tubulin-Different-Phenotype (%): 17% and 12%
  Total Cell Count: 172 and 221
[2]
  Population Apoptotic (%): 38% and 55%
  Population Fragmented Nuclei (%): 9% and 10%
  Population Healthy Nuclei (%): 79% and 71%
  Population Hoechst High Intensity Objects (%): 0%
  Population Membrane Permeable-Phenotype (%): 8% and 4%
  Population Mitochondria Different-Phenotype (%): 0%
  Population Mitotic Cells (%): 61% and 44%
  Population Normal (%): 100%
  Population Pyknosed Nuclei (%): 11% and 18%
  Population Tubulin-Different-Phenotype (%): 17% and 7%
  Total Cell Count: 161 and 156
[3]
  Population Apoptotic (%): 63% and 48%
  Population Fragmented Nuclei (%): 11% and 14%
  Population Healthy Nuclei (%): 64% and 67%
  Population Hoechst High Intensity Objects (%): 0%
  Population Membrane Permeable-Phenotype (%): 2% and 4%
  Population Mitochondria Different-Phenotype (%): 0% and 3%
  Population Mitotic Cells (%): 36% and 51%
  Population Normal (%): 100%
  Population Pyknosed Nuclei (%): 23% and 18%
  Population Tubulin-Different-Phenotype (%): 11% and 9%
  Total Cell Count: 171 and 247
[4]
  Population Apoptotic (%): 40% and 57%
  Population Fragmented Nuclei (%): 14% and 16%
  Population Healthy Nuclei (%): 71% and 70%
  Population Hoechst High Intensity Objects (%): 0%
  Population Membrane Permeable-Phenotype (%): 7%
  Population Mitochondria Different-Phenotype (%): 1% and 0%
  Population Mitotic Cells (%): 59% and 42%
  Population Normal (%): 100%
  Population Pyknosed Nuclei (%): 13%
  Population Tubulin-Different-Phenotype (%): 16% and 11%
  Total Cell Count: 158 and 160
[5]
  Population Apoptotic (%): 69% and 74%
  Population Fragmented Nuclei (%): 15% and 18%
  Population Healthy Nuclei (%): 65% and 68%
  Population Hoechst High Intensity Objects (%): 0%
  Population Membrane Permeable-Phenotype (%): 7% and 4%
  Population Mitochondria Different-Phenotype (%): 0%
  Population Mitotic Cells (%): 30% and 25%
  Population Normal (%): 100%
  Population Pyknosed Nuclei (%): 19% and 12%
  Population Tubulin-Different-Phenotype (%): 12% and 5%
  Total Cell Count: 172 and 253
[6]
  Population Apoptotic (%): 61% and 94%
  Population Fragmented Nuclei (%): 17% and 18%
  Population Healthy Nuclei (%): 70% and 71%
  Population Hoechst High Intensity Objects (%): 0%
  Population Membrane Permeable-Phenotype (%): 4% and 6%
  Population Mitochondria Different-Phenotype (%): 0%
  Population Normal (%): 100%
  Population Pyknosed Nuclei (%): 11% and 10%
  Population Tubulin-Different-Phenotype (%): 8%
  Total Cell Count: 151 and 170

## Cc1cccc(S(=O)(=O)N(C)[C@H](C)CCN2CCC(C)CC2)c1.Cl
[1]
  Population Apoptotic (%): 34% and 44%
  Population Fragmented Nuclei (%): 11% and 9%
  Population Healthy Nuclei (%): 67% and 73%
  Population Hoechst High Intensity Objects (%): 0%
  Population Membrane Permeable-Phenotype (%): 8% and 4%
  Population Mitochondria Different-Phenotype (%): 1% and 3%
  Population Mitotic Cells (%): 65% and 55%
  Population Normal (%): 100%
  Population Pyknosed Nuclei (%): 20% and 17%
  Population Tubulin-Different-Phenotype (%): 16% and 10%
  Total Cell Count: 140 and 163
[2]
  Population Apoptotic (%): 42% and 46%
  Population Fragmented Nuclei (%): 16% and 8%
  Population Healthy Nuclei (%): 70% and 80%
  Population Hoechst High Intensity Objects (%): 0%
  Population Membrane Permeable-Phenotype (%): 6% and 4%
  Population Mitochondria Different-Phenotype (%): 2% and 1%
  Population Mitotic Cells (%): 57% and 53%
  Population Normal (%): 100%
  Population Pyknosed Nuclei (%): 13% and 10%
  Population Tubulin-Different-Phenotype (%): 35% and 13%
  Total Cell Count: 187 and 145
[3]
  Population Apoptotic (%): 50% and 54%
  Population Fragmented Nuclei (%): 16% and 13%
  Population Healthy Nuclei (%): 61% and 71%
  Population Hoechst High Intensity Objects (%): 1% and 0%
  Population Membrane Permeable-Phenotype (%): 8% and 2%
  Population Mitochondria Different-Phenotype (%): 1% and 0%
  Population Mitotic Cells (%): 50% and 45%
  Population Normal (%): 98% and 100%
  Population Pyknosed Nuclei (%): 22% and 15%
  Population Tubulin-Different-Phenotype (%): 14% and 9%
  Total Cell Count: 144 and 156
[4]
  Population Apoptotic (%): 50% and 53%
  Population Fragmented Nuclei (%): 13% and 9%
  Population Healthy Nuclei (%): 76% and 81%
  Population Hoechst High Intensity Objects (%): 0%
  Population Membrane Permeable-Phenotype (%): 6% and 1%
  Population Mitochondria Different-Phenotype (%): 2% and 0%
  Population Mitotic Cells (%): 50% and 46%
  Population Normal (%): 100%
  Population Pyknosed Nuclei (%): 10% and 9%
  Total Cell Count: 177 and 144
[5]
  Population Apoptotic (%): 58% and 73%
  Population Fragmented Nuclei (%): 15%
  Population Healthy Nuclei (%): 63% and 72%
  Population Hoechst High Intensity Objects (%): 0%
  Population Membrane Permeable-Phenotype (%): 4% and 1%
  Population Mitochondria Different-Phenotype (%): 2% and 0%
  Population Mitotic Cells (%): 41% and 26%
  Population Normal (%): 100%
  Population Pyknosed Nuclei (%): 20% and 11%
  Total Cell Count: 139 and 160
[6]
  Population Apoptotic (%): 54% and 72%
  Population Fragmented Nuclei (%): 20% and 11%
  Population Healthy Nuclei (%): 74% and 81%
  Population Hoechst High Intensity Objects (%): 0%
  Population Membrane Permeable-Phenotype (%): 2%
  Population Mitochondria Different-Phenotype (%): 0%
  Population Mitotic Cells (%): 45% and 27%
  Population Normal (%): 100%
  Population Pyknosed Nuclei (%): 5% and 7%
  Total Cell Count: 185 and 152

## COc1cc(Br)c(S(=O)(=O)Nc2ccc(C(F)(F)F)c(O[C@@H]3CCN(C)C3)c2)cc1OC
[1]
  Population Apoptotic (%): 54% and 48%
  Population Fragmented Nuclei (%): 13% and 15%
  Population Healthy Nuclei (%): 71% and 63%
  Population Hoechst High Intensity Objects (%): 0%
  Population Membrane Permeable-Phenotype (%): 3% and 4%
  Population Mitochondria Different-Phenotype (%): 0%
  Population Mitotic Cells (%): 45% and 51%
  Population Normal (%): 100% and 99%
  Population Pyknosed Nuclei (%): 14% and 21%
  Population Tubulin-Different-Phenotype (%): 8% and 14%
  Total Cell Count: 161 and 215
[2]
  Population Apoptotic (%): 42% and 34%
  Population Fragmented Nuclei (%): 12% and 15%
  Population Healthy Nuclei (%): 61% and 63%
  Population Hoechst High Intensity Objects (%): 0%
  Population Membrane Permeable-Phenotype (%): 8% and 7%
  Population Mitochondria Different-Phenotype (%): 1% and 0%
  Population Mitotic Cells (%): 57% and 65%
  Population Normal (%): 100%
  Population Pyknosed Nuclei (%): 25% and 21%
  Population Tubulin-Different-Phenotype (%): 36% and 23%
  Total Cell Count: 164 and 244
[3]
  Population Apoptotic (%): 50% and 65%
  Population Fragmented Nuclei (%): 12% and 16%
  Population Healthy Nuclei (%): 67% and 62%
  Population Hoechst High Intensity Objects (%): 0%
  Population Membrane Permeable-Phenotype (%): 6% and 7%
  Population Mitochondria Different-Phenotype (%): 0% and 3%
  Population Mitotic Cells (%): 50% and 34%
  Population Normal (%): 99% and 100%
  Population Pyknosed Nuclei (%): 19% and 20%
  Population Tubulin-Different-Phenotype (%): 13% and 16%
  Total Cell Count: 157 and 207
[4]
  Population Apoptotic (%): 53% and 68%
  Population Fragmented Nuclei (%): 17% and 15%
  Population Healthy Nuclei (%): 63% and 69%
  Population Hoechst High Intensity Objects (%): 0%
  Population Membrane Permeable-Phenotype (%): 10% and 6%
  Population Mitochondria Different-Phenotype (%): 4% and 3%
  Population Mitotic Cells (%): 46% and 31%
  Population Normal (%): 100%
  Population Pyknosed Nuclei (%): 19% and 15%
  Population Tubulin-Different-Phenotype (%): 36% and 23%
  Total Cell Count: 163 and 231
[5]
  Population Apoptotic (%): 66% and 76%
  Population Fragmented Nuclei (%): 11% and 18%
  Population Healthy Nuclei (%): 72% and 69%
  Population Hoechst High Intensity Objects (%): 0%
  Population Membrane Permeable-Phenotype (%): 5% and 4%
  Population Mitochondria Different-Phenotype (%): 1%
  Population Mitotic Cells (%): 33% and 24%
  Population Normal (%): 100%
  Population Pyknosed Nuclei (%): 15% and 12%
  Population Tubulin-Different-Phenotype (%): 10% and 7%
  Total Cell Count: 154 and 204
[6]
  Population Apoptotic (%): 64% and 55%
  Population Fragmented Nuclei (%): 19% and 16%
  Population Healthy Nuclei (%): 71%
  Population Hoechst High Intensity Objects (%): 0%
  Population Membrane Permeable-Phenotype (%): 9% and 4%
  Population Mitochondria Different-Phenotype (%): 0% and 1%
  Population Mitotic Cells (%): 35% and 44%
  Population Normal (%): 100%
  Population Pyknosed Nuclei (%): 8% and 12%
  Population Tubulin-Different-Phenotype (%): 17% and 9%
  Total Cell Count: 156 and 218

## CN(C)CCN(Cc1ccc(-c2ccc(CNCCc3ccccc3)cc2)cc1)C(=O)CCC1CCCC1.Cl.Cl
[1]
  Population Apoptotic (%): 25% and 30%
  Population Fragmented Nuclei (%): 20% and 26%
  Population Healthy Nuclei (%): 56% and 57%
  Population Hoechst High Intensity Objects (%): 0%
  Population Membrane Permeable-Phenotype (%): 3% and 4%
  Population Mitochondria Different-Phenotype (%): 11% and 14%
  Population Mitotic Cells (%): 74% and 69%
  Population Normal (%): 100% and 99%
  Population Pyknosed Nuclei (%): 22% and 16%
  Population Tubulin-Different-Phenotype (%): 68% and 55%
  Total Cell Count: 254 and 325
[2]
  Population Apoptotic (%): 84% and 86%
  Population Fragmented Nuclei (%): 4% and 8%
  Population Healthy Nuclei (%): 3% and 1%
  Population Hoechst High Intensity Objects (%): 2% and 0%
  Population Mitotic Cells (%): 15% and 13%
  Population Normal (%): 97% and 99%
  Population Pyknosed Nuclei (%): 92% and 90%
  Population Tubulin-Different-Phenotype (%): 50% and 100%
  Total Cell Count: 199 and 160
[3]
  Population Apoptotic (%): 55% and 66%
  Population Fragmented Nuclei (%): 13% and 19%
  Population Healthy Nuclei (%): 67% and 68%
  Population Hoechst High Intensity Objects (%): 0%
  Population Membrane Permeable-Phenotype (%): 3% and 1%
  Population Mitochondria Different-Phenotype (%): 23% and 29%
  Population Mitotic Cells (%): 44% and 33%
  Population Normal (%): 99%
  Population Pyknosed Nuclei (%): 18% and 11%
  Population Tubulin-Different-Phenotype (%): 72% and 60%
  Total Cell Count: 239 and 294
[4]
  Population Apoptotic (%): 87% and 90%
  Population Fragmented Nuclei (%): 6% and 12%
  Population Healthy Nuclei (%): 1%
  Population Hoechst High Intensity Objects (%): 1%
  Population Membrane Permeable-Phenotype (%): 33%
  Population Mitotic Cells (%): 12% and 9%
  Population Normal (%): 98%
  Population Pyknosed Nuclei (%): 92% and 85%
  Total Cell Count: 199 and 156
[5]
  Population Apoptotic (%): 86% and 65%
  Population Fragmented Nuclei (%): 19% and 27%
  Population Healthy Nuclei (%): 74% and 66%
  Population Hoechst High Intensity Objects (%): 0%
  Population Membrane Permeable-Phenotype (%): 1%
  Population Mitochondria Different-Phenotype (%): 9% and 11%
  Population Mitotic Cells (%): 13% and 35%
  Population Normal (%): 100%
  Population Pyknosed Nuclei (%): 5% and 6%
  Population Tubulin-Different-Phenotype (%): 41% and 38%
  Total Cell Count: 255 and 321
[6]
  Population Apoptotic (%): 83% and 93%
  Population Fragmented Nuclei (%): 12% and 22%
  Population Healthy Nuclei (%): 6% and 13%
  Population Hoechst High Intensity Objects (%): 0%
  Population Membrane Permeable-Phenotype (%): 8% and 14%
  Population Mitochondria Different-Phenotype (%): 41% and 19%
  Population Mitotic Cells (%): 16% and 7%
  Population Normal (%): 100%
  Population Pyknosed Nuclei (%): 81% and 63%
  Population Tubulin-Different-Phenotype (%): 50% and 76%
  Total Cell Count: 200 and 157
